Assays:
L1210 = assay: Compound was evaluated for its cytotoxicity against the L1210 murine leukemia cell culture; type: functional; conditions: Mus musculus, read-out: ID50 (the source's name)
Mus musculus [1] = assay: In vivo antitumor activity was evaluated against L1210 leukemia implanted mice by measuring 7-day weight change after intraperitoneal administration of compound at 0.75 mg/kg; type: functional
Outline: (§1)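 Groups of five male B6D2F1J mice were inoculated ip with 10^5 L1210 cells on day 0. Starting day 1, drug in sterile water was given ip bid on days 1-4 and 7-10, with a single double-dose injection on days 5 and 6. Percent body-weight change was recorded at day 7, along with survival range, median T/C and ILS.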

Mus musculus [2] = assay: In vivo antitumor activity was evaluated against L1210 leukemia implanted mice by measuring percent increase in life span after intraperitoneal administration of compound at 0.75 mg/kg; type: functional
Outline: (§2)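 Male B6D2F1J mice, five per group, were implanted ip with 10^5 L1210 cells on day 0. Treatment began on day 1. Drug was given ip in sterile water, twice daily on days 1-4 and 7-10, and as a single double-dose injection on days 5 and 6. Survival was recorded in days (range, and median treated/control), with % ILS derived from it. Body-weight change at 7 days was also recorded.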

Mus musculus [3] = assay: In vivo antitumor activity was evaluated against L1210 leukemia implanted mice by measuring T/C median after intraperitoneal administration of compound at 1 mg/kg; T/C median=21/9; type: functional; outline: as §2
Mus musculus [4] = assay: In vivo antitumor activity was evaluated against L1210 leukemia implanted mice by measuring T/C median after intraperitoneal administration of compound at 0.75 mg/kg; T/C median=18/9; type: functional; outline: as §2
Mus musculus [5] = assay: In vivo antitumor activity was evaluated against L1210 leukemia implanted mice by measuring percent increase in life span after intraperitoneal administration of compound at 1 mg/kg; type: functional; outline: as §2
Mus musculus [6] = assay: In vivo antitumor activity was evaluated against L1210 leukemia implanted mice by measuring T/C median after intraperitoneal administration of compound at 0.5 mg/kg; T/C median=16/9; type: functional; outline: as §2
Mus musculus [7] = assay: In vivo antitumor activity was evaluated against L1210 leukemia implanted mice by measuring 7-day weight change after intraperitoneal administration of compound at 1 mg/kg; type: functional; outline: as §1
Mus musculus [8] = assay: In vivo antitumor activity was evaluated against L1210 leukemia implanted mice by measuring number of survival days after intraperitoneal administration of compound at 1 mg/kg; at a range of 3-22; type: functional; outline: as §2
Mus musculus [9] = assay: In vivo antitumor activity was evaluated against L1210 leukemia implanted mice by measuring number of survival days after intraperitoneal administration of compound at 0.5 mg/kg; at a range of 15-18; type: functional; outline: as §2
Mus musculus [10] = assay: In vivo antitumor activity was evaluated against L1210 leukemia implanted mice by measuring 7-day weight change after intraperitoneal administration of compound at 0.5 mg/kg; type: functional; outline: as §1
Mus musculus [11] = assay: In vivo antitumor activity was evaluated against L1210 leukemia implanted mice by measuring number of survival days after intraperitoneal administration of compound at 0.75 mg/kg; at a range of 16-21; type: functional; outline: as §2
Mus musculus [12] = assay: In vivo antitumor activity was evaluated against L1210 leukemia implanted mice by measuring percent increase in life span after intraperitoneal administration of compound at 0.5 mg/kg; type: functional; outline: as §2
Mus musculus [13] = assay: In vivo antitumor activity was evaluated against L1210 leukemia implanted mice by measuring T/C median after intraperitoneal administration of compound at 16 mg/kg; T/C median=15/8; type: functional; outline: as §2
Mus musculus [14] = assay: In vivo antitumor activity was evaluated against L1210 leukemia implanted mice by measuring number of survival days after intraperitoneal administration of compound at 12 mg/kg; at a range of 13-15
Mus musculus [15] = assay: In vivo antitumor activity was evaluated against L1210 leukemia implanted mice by measuring T/C median after intraperitoneal administration of compound at 12 mg/kg; T/C median=13/8; type: functional; outline: as §2
Mus musculus [16] = assay: In vivo antitumor activity was evaluated against L1210 leukemia implanted mice by measuring 7-day weight change after intraperitoneal administration of compound at 16 mg/kg; type: functional; outline: as §1
Mus musculus [17] = assay: In vivo antitumor activity was evaluated against L1210 leukemia implanted mice by measuring percent increase in life span after intraperitoneal administration of compound at 8 mg/kg; type: functional; outline: as §2
Mus musculus [18] = assay: In vivo antitumor activity was evaluated against L1210 leukemia implanted mice by measuring number of survival days after intraperitoneal administration of compound at 16 mg/kg; at a range of 15-17; type: functional; outline: as §2
Mus musculus [19] = assay: In vivo antitumor activity was evaluated against L1210 leukemia implanted mice by measuring 7-day weight change after intraperitoneal administration of compound at 12 mg/kg; type: functional; outline: as §1
[20] = target: T1, Dihydrofolate reductase (Mus musculus) (UniProt P00375)
T1 sequence (whole entry): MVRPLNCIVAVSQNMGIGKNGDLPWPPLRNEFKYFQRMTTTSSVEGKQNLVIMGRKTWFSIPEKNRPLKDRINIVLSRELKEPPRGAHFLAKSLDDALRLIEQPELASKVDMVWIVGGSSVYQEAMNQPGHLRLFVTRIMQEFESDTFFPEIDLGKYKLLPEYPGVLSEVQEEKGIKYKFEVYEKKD

Mus musculus [21] = assay: In vivo antitumor activity was evaluated against L1210 leukemia implanted mice by measuring percent increase in life span after intraperitoneal administration of compound at 12 mg/kg; type: functional; outline: as §2
Mus musculus [22] = assay: In vivo antitumor activity was evaluated against L1210 leukemia implanted mice by measuring 7-day weight change after intraperitoneal administration of compound at 8 mg/kg; type: functional; outline: as §1
Mus musculus [23] = assay: In vivo antitumor activity was evaluated against L1210 leukemia implanted mice by measuring T/C median after intraperitoneal administration of compound at 8 mg/kg; T/C median=13/8; type: functional; outline: as §2
Mus musculus [24] = assay: In vivo antitumor activity was evaluated against L1210 leukemia implanted mice by measuring number of survival days after intraperitoneal administration of compound at 8 mg/kg; at a range of 12-15; type: functional; outline: as §2
Mus musculus [25] = assay: In vivo antitumor activity was evaluated against L1210 leukemia implanted mice by measuring percent increase in life span after intraperitoneal administration of compound at 16 mg/kg; type: functional; outline: as §2
Mus musculus [26] = assay: In vivo antitumor activity was evaluated against L1210 leukemia implanted mice by measuring 7-day weight change after intraperitoneal administration of compound at 32 mg/kg; type: functional; outline: as §1
Mus musculus [27] = assay: In vivo antitumor activity was evaluated against L1210 leukemia implanted mice by measuring T/C median after intraperitoneal administration of compound at 32 mg/kg; T/C median=13/9; type: functional; outline: as §2
Mus musculus [28] = assay: In vivo antitumor activity was evaluated against L1210 leukemia implanted mice by measuring number of survival days after intraperitoneal administration of compound at 32 mg/kg; at a range of 12-16; type: functional; outline: as §2
Mus musculus [29] = assay: In vivo antitumor activity was evaluated against L1210 leukemia implanted mice by measuring percent increase in life span after intraperitoneal administration of compound at 32 mg/kg; type: functional; outline: as §2
Mus musculus [30] = assay: In vivo antitumor activity was evaluated against L1210 leukemia implanted mice by measuring number of survival days after intraperitoneal administration of compound at 16 mg/kg; at a range of 11-14; type: functional; outline: as §2
Mus musculus [31] = assay: In vivo antitumor activity was evaluated against L1210 leukemia implanted mice by measuring T/C median after intraperitoneal administration of compound at 16 mg/kg; T/C median=12/9; type: functional; outline: as §2

CN(Cc1cnc2nc(N)nc(N)c2n1)c1ccc(C(=O)N[C@@H](CCC(=O)O)C(=O)O)cc1 [METHOTREXATE]
IC50 (L1210): 12 nM
Weight change (Mus musculus [1]): -5%
Activity (Mus musculus [2]): 100%
Survival days (Mus musculus [3]): 21
Survival days (Mus musculus [4]): 18
Activity (Mus musculus [5]): 133%
Survival days (Mus musculus [6]): 16
Weight change (Mus musculus [7]): -8%
Survival days (Mus musculus [8]): 3
Survival days (Mus musculus [9]): 15
Weight change (Mus musculus [10]): -1%
Survival days (Mus musculus [11]): 16
Activity (Mus musculus [12]): 78%

Nc1nc(N)c2nc(CNc3ccc(C(=O)NC(CS(=O)(=O)O)C(=O)O)cc3)cnc2n1 (configuration not stated)
Survival days (Mus musculus [13]): 15
Survival days (Mus musculus [14]): 13
IC50 (L1210): 44 nM
Survival days (Mus musculus [15]): 13
Weight change (Mus musculus [16]): 0%
Activity (Mus musculus [17]): 62%
Survival days (Mus musculus [18]): 17
Activity (Mus musculus [19]): 2%
ID50 [20]: 65 nM
Activity (Mus musculus [21]): 62%
Weight change (Mus musculus [22]): 2%
Survival days (Mus musculus [23]): 13
Survival days (Mus musculus [24]): 12
Activity (Mus musculus [25]): 88%

CN(Cc1cnc2nc(N)nc(N)c2n1)c1ccc(C(=O)NC(CS(=O)(=O)O)C(=O)O)cc1 (configuration not stated)
Activity (Mus musculus [26]): -1%
IC50 (L1210): 340 nM
Weight change (Mus musculus [16]): 2%
ID50 [20]: 45 nM
Survival days (Mus musculus [27]): 13
Survival days (Mus musculus [28]): 12
Activity (Mus musculus [29]): 44%
Activity (Mus musculus [25]): 33%
Survival days (Mus musculus [30]): 11
Survival days (Mus musculus [31]): 12

— ChEMBL document CHEMBL1122647 (J Med Chem, 1984)
